SMILES strings stand for the structures. “And” between values parts separate entries of the source, which are not always exact repeats. Identical values can stand only once. Bounds are passed on as bounds.

The target of this test is T1, 3-oxo-5-alpha-steroid 4-dehydrogenase 1 (Homo sapiens, UniProt P18405).
T1 sequence (P18405 whole entry): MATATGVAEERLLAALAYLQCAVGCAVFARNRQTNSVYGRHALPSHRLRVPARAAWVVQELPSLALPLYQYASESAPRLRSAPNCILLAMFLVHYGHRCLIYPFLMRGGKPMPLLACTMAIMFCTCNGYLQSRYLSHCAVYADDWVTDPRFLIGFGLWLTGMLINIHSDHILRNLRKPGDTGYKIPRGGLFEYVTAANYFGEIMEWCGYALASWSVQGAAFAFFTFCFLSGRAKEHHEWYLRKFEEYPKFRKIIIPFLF
The experiment in a line: Inhibitory activity against 5-alpha-reductase type 1 in cell culture system using LNCaP cells (androgen-sensitive human prostatic cancer cell line). In kind it is cell-based. A digest of the protocol:
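LNCaP cells (express 5aR-1 only) seeded at 2×10⁵ cells/mL/well, grown 24 h in medium with 5% hormone-free FBS. Then exposed to [³H]-testosterone plus test sample (final 0.5% DMSO) for 18 h. Medium extracted with ethyl acetate, [³H]-T and [³H]-DHT separated by TLC. Conversion = DHT radioactivity/(T+DHT). IC50 ([…]) relative to 0.5% DMSO control.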
With `C=CCc1c(OCc2ccccc2)ccc2ccc(=O)oc12`, the IC50 (in general, the point on the concentration scale where inhibition reaches its midpoint) was greater than 13.7 µM.

Take `C#CCOc1ccc2ccc(=O)oc2c1`: the IC50 is greater than 99.9 µM.

In turn, `C=CCc1c(OC(C)(C)C=C)ccc2ccc(=O)oc12` showed an IC50 of 50.3 µM.

As for `C=CC(C)(C)Oc1ccc2ccc(=O)oc2c1`, the midpoint of inhibition, the IC50, lay at 1.3 µM.

Regarding `C=CCc1c(OC(=O)Nc2ccccc2)ccc2ccc(=O)oc12`, the IC50 is 0.622 µM and 0.62 µM.

In the case of `C=CCc1cc2ccc(=O)oc2cc1O`, the IC50 is 8.41 µM and 8.4 µM.

In turn, `C#CC(C)(C)Oc1ccc2ccc(=O)oc2c1CC=C` displayed an IC50 greater than 14.9 µM.

`C=CCc1c(OC(=O)c2ccccc2)ccc2ccc(=O)oc12`: half-maximal inhibition (IC50) required 0.49 µM.

In the case of `C=CCc1c(OCCO)ccc2ccc(=O)oc12`, the IC50 is greater than 81.2 µM.

In turn, `C=CCc1c(OCC(C)=O)ccc2ccc(=O)oc12` registered an IC50 greater than 77.4 µM.

Consider `C=CCc1c(OC(C)=O)ccc2ccc(=O)oc12`, for which the IC50 was 0.819 µM and 0.82 µM.

Turning to `C#CC(C)(C)Oc1ccc2ccc(=O)oc2c1`, the IC50 is greater than 87.6 µM.

Regarding `C=CCc1c(O)ccc2ccc(=O)oc12`, the half-maximal inhibitory concentration (IC50) is 0.989 µM and 0.99 µM.

Regarding `C=CCc1c(OC)ccc2ccc(=O)oc12`, the IC50 is greater than 18.5 µM.

In the case of `C=CCOc1ccc2ccc(=O)oc2c1` [7-ALLYLOXYCOUMARIN], the IC50 is greater than 98.9 µM.

Take `CC(C)(C)NC(=O)[C@H]1CC[C@H]2[C@@H]3CC[C@H]4NC(=O)C=C[C@]4(C)[C@H]3CC[C@]12C` [FINASTERIDE]: the IC50 was 53.1 µM and 53 µM.

For `O=c1ccc2ccc(O)cc2o1` [UMBELLIFERONE], the IC50 is greater than 123 µM.

These data come from ChEMBL document CHEMBL1133940, “A novel class of inhibitors for steroid 5alpha-reductase: synthesis and evaluation of umbelliferone derivatives” (Bioorg Med Chem Lett, 2001).
